# How the values were obtained:
# Assay type in all cases: cell-based
# [1] = target: T1, RNA polymerase II (Mus musculus) (UniProt P08775+Q8CFI7+P97760+A0A3Q4L2S8+Q80UW8+P61219+P62488+Q923G2+P60898+O08740+Q63871+P62876); assay: Inhibition of RNA polymerase II in mouse B16-F1 migrating cells assessed as fold change in Kdelr1-RNA stability at 0.1 mM measured by ChIP-seq analysis relative to control cells
# Outline: (§1)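 Mouse B16-F1 melanoma cells grown to confluence on fibronectin in DMEM/10% FCS at 37 °C, 7% CO2. Migration induced by multiple scratches and 3 h incubation; unscratched controls. DRB 0.1 mM added 3 h before lysis. RNA from poly A-selected mRNA was sequenced (RNA-seq, three replicates per DRB group). Fold change computed for DRB-treated migrating vs DRB-treated control cells; cutoffs fold change >1.3, FDR <0.05.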
# [2] = target: T1, RNA polymerase II (Mus musculus); assay: Inhibition of RNA polymerase II in mouse B16-F1 migrating cells assessed as fold change in Orc4-RNA stability at 0.1 mM measured by […] analysis relative to control cells
# [3] = target: T1, RNA polymerase II (Mus musculus); assay: Inhibition of RNA polymerase II in mouse B16-F1 migrating cells assessed as fold change in Yes1-RNA stability at 0.1 mM measured by […] analysis relative to control cells
# [4] = target: T1, RNA polymerase II (Mus musculus); assay: Inhibition of RNA polymerase II in mouse B16-F1 migrating cells assessed as fold change in Fxr1-RNA stability at 0.1 mM measured by ChIP-seq analysis relative to control cells
# [5] = target: T1, RNA polymerase II (Mus musculus); assay: Inhibition of RNA polymerase II in mouse B16-F1 migrating cells assessed as fold change in Socs5-RNA stability at 0.1 mM measured by […] analysis relative to control cells
# [6] = target: T1, RNA polymerase II (Mus musculus); assay: Inhibition of RNA polymerase II in mouse B16-F1 migrating cells assessed as fold change in Polr3f-RNA stability at 0.1 mM measured by […] analysis relative to control cells
# [7] = target: T1, RNA polymerase II (Mus musculus); assay: Inhibition of RNA polymerase II in mouse B16-F1 migrating cells assessed as fold change in Cul4b-RNA stability at 0.1 mM measured by […] analysis relative to control cells; outline: as §1
# [8] = target: T1, RNA polymerase II (Mus musculus); assay: Inhibition of RNA polymerase II in mouse B16-F1 migrating cells assessed as fold change in Arpc4-RNA stability at 0.1 mM measured by […] analysis relative to control cells
# [9] = target: T1, RNA polymerase II (Mus musculus); assay: Inhibition of RNA polymerase II in mouse B16-F1 migrating cells assessed as fold change in Kcnab2-RNA stability at 0.1 mM measured by ChIP-seq analysis relative to control cells; outline: as §1
# [10] = target: T1, RNA polymerase II (Mus musculus); assay: Inhibition of RNA polymerase II in mouse B16-F1 migrating cells assessed as fold change in AU019823-RNA stability at 0.1 mM measured by […] analysis relative to control cells
# [11] = target: T1, RNA polymerase II (Mus musculus); assay: Inhibition of RNA polymerase II in mouse B16-F1 migrating cells assessed as fold change in Lgals3-RNA stability at 0.1 mM measured by ChIP-seq analysis relative to control cells
# [12] = target: T1, RNA polymerase II (Mus musculus); assay: Inhibition of RNA polymerase II in mouse B16-F1 migrating cells assessed as fold change in Slc27a3-RNA stability at 0.1 mM measured by […] analysis relative to control cells
# [13] = target: T1, RNA polymerase II (Mus musculus); assay: Inhibition of RNA polymerase II in mouse B16-F1 migrating cells assessed as fold change in Mad2l2-RNA stability at 0.1 mM measured by ChIP-seq analysis relative to control cells
# [14] = target: T1, RNA polymerase II (Mus musculus); assay: Inhibition of RNA polymerase II in mouse B16-F1 migrating cells assessed as fold change in Bcap29-RNA stability at 0.1 mM measured by […] analysis relative to control cells
# [15] = target: T1, RNA polymerase II (Mus musculus); assay: Inhibition of RNA polymerase II in mouse B16-F1 migrating cells assessed as fold change in Plekha2-RNA stability at 0.1 mM measured by […] analysis relative to control cells
# [16] = target: Histone-lysine N-methyltransferase EZH2 (Mus musculus) (UniProt Q61188); assay: Inhibition of EZH2 in mouse B16-F1 migrating cells assessed as fold change in H3K27me3-buffered regulated Tuba4a-mRNA expression at 3 uM measured by […] analysis relative to control cells
# Outline: (§2)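 Confluent B16-F1 cells on fibronectin-coated plates were scratched at multiple sites, washed once with DMEM and left to migrate 3 h in growth medium (37 °C, 7% CO2); unscratched cells served as control. GSK343 (3 µM) was added 3 h before lysis. Poly A mRNA was sequenced (RNA-seq), with 5 replicates for untreated and 3 for treated cells. Differential expression was called by linear model with batch correction, at FDR <0.05 and fold change ≥1.3.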
# [17] = target: Histone-lysine N-methyltransferase EZH2 (Mus musculus) (UniProt Q61188); assay: Inhibition of EZH2 in mouse B16-F1 migrating cells assessed as fold change in H3K27me3-independent regulated Selenbp1-mRNA expression at 3 uM measured by […] analysis relative to control cells; outline: as §2
# [18] = target: Histone-lysine N-methyltransferase EZH2 (Mus musculus) (UniProt Q61188); assay: Inhibition of EZH2 in mouse B16-F1 migrating cells assessed as fold change in H3K27me3-buffered regulated 1810032O08Rik-mRNA expression at 3 uM measured by […] analysis relative to control cells
# Outline: (§3)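 Confluent B16-F1 cells on fibronectin-coated plates, cultured at 37 °C and 7% CO2, were scratched at multiple sites to induce migration. They were then held 3 h in growth medium containing 3 µM GSK343, with the inhibitor added 3 h before lysis. Unscratched cells served as controls. Poly A mRNA was analysed by RNA-seq (n=3 GSK343, n=5 controls). Linear models removed batch effects, and buffered genes were those altered only under GSK343 (FDR <0.05, fold change >1.3).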
# [19] = target: Histone-lysine N-methyltransferase EZH2 (Mus musculus) (UniProt Q61188); assay: Inhibition of EZH2 in mouse B16-F1 migrating cells assessed as fold change in H3K27me3-buffered regulated Tead4-mRNA expression at 3 uM measured by […] analysis relative to control cells; outline: as §2
# [20] = target: Histone-lysine N-methyltransferase EZH2 (Mus musculus) (UniProt Q61188); assay: Inhibition of EZH2 in mouse B16-F1 migrating cells assessed as fold change in H3K27me3-buffered regulated Arid4a-mRNA expression at 3 uM measured by ChIP-seq analysis relative to control cells; outline: as §3
# [21] = target: Histone-lysine N-methyltransferase EZH2 (Mus musculus) (UniProt Q61188); assay: Inhibition of EZH2 in mouse B16-F1 migrating cells assessed as fold change in H3K27me3-buffered regulated 1700027J19Rik-mRNA expression at 3 uM measured by […] analysis relative to control cells; outline: as §3
# [22] = target: Histone-lysine N-methyltransferase EZH2 (Mus musculus) (UniProt Q61188); assay: Inhibition of EZH2 in mouse B16-F1 migrating cells assessed as fold change in H3K27me3-dependent regulated Ddit4-mRNA expression at 3 uM measured by […] analysis relative to control cells; outline: as §2
# [23] = target: Histone-lysine N-methyltransferase EZH2 (Mus musculus) (UniProt Q61188); assay: Inhibition of EZH2 in mouse B16-F1 migrating cells assessed as fold change in H3K27me3-buffered regulated Tfcp2-mRNA expression at 3 uM measured by […] analysis relative to control cells; outline: as §2
# [24] = target: Histone-lysine N-methyltransferase EZH2 (Mus musculus) (UniProt Q61188); assay: Inhibition of EZH2 in mouse B16-F1 migrating cells assessed as fold change in H3K27me3-independent regulated Adgrg1-mRNA expression at 3 uM measured by […] analysis relative to control cells; outline: as §2
# Sequence of Histone-lysine N-methyltransferase EZH2 (Mus musculus) (Q61188 whole entry): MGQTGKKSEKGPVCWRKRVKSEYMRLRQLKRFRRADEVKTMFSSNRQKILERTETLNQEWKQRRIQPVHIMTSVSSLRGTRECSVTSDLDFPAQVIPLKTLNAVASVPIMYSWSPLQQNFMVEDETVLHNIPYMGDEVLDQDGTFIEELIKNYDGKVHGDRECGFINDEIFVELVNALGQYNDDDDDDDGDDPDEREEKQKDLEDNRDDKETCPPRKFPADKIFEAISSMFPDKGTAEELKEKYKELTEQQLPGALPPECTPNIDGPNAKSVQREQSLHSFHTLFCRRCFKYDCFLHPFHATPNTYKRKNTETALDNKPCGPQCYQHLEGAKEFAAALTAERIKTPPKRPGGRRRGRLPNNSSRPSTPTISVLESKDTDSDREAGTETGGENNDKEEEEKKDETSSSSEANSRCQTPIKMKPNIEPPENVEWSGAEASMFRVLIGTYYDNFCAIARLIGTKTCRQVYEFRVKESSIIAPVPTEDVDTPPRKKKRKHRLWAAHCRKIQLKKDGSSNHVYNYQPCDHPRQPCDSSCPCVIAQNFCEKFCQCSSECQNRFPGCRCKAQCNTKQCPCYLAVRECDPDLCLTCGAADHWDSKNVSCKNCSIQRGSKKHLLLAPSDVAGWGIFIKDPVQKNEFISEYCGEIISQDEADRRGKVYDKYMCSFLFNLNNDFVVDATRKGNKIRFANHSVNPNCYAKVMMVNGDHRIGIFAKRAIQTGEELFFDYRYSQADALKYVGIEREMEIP
structure (smiles),measurement,setting,value
OC[C@H]1O[C@@H](n2cnc3cc(Cl)c(Cl)cc32)[C@H](O)[C@@H]1O,log2FC,[1],0.4
same,log2FC,[2],-0.54
same,log2FC,[3],-0.83
same,log2FC,[4],-0.67
same,log2FC,[5],-0.48
same,log2FC,[6],-0.8
same,log2FC,[7],-0.49
same,log2FC,[8],0.44
same,log2FC,[9],0.49
same,log2FC,[10],-0.59
same,log2FC,[11],0.95
same,log2FC,[12],0.65
same,log2FC,[13],0.43
same,log2FC,[14],-0.48
same,log2FC,[15],0.71
CCCc1cc(C)[nH]c(=O)c1CNC(=O)c1cc(-c2ccnc(N3CCN(C)CC3)c2)cc2c1cnn2C(C)C,log2FC,[16],0.42
same,log2FC,[17],1.01
same,log2FC,[18],-1.08
same,log2FC,[19],0.38
same,log2FC,[20],-0.47
same,log2FC,[21],0.73
same,log2FC,[22],-0.53
same,log2FC,[23],-0.38
same,log2FC,[24],0.48

# Reference: ChEMBL document CHEMBL5674883, “The Heterochromatin Landscape in Migrating Cells and the Importance of H3K27me3 for Associated Transcriptome Alterations” (Cells, 2018)
